Most compounds without a hit are left out; they make up all but 2.4% or so of the library.
MC4R antag cAMP: blocks human MC4R cAMP signaling | MC4R-expressing cells, MTII-stimulated cAMP, LANCE TR-FRET | P32245 | AID 540295 | inhibition, % at 6.5 µM | actives 0.48% (n = 360,000);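 active = inhibition above its plate's cutoff, the mean of tested wells on that plate plus 3 SD, cut at about 29% in these data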;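 note: 0% = Melanotan II alone and 100% = Melanotan II plus saturating MCL0020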
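system = U2OS cells with stable human MC4R expression | also added = Melanotan II challenge after compound preincubation | dosing = one concentration, 6.5 µM nominal | incubation = compound 30 min, challenge 1 h, detection 1 h | measured by = TR-FRET with Eu-cAMP and labeled anti-cAMP, 671 nm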
MC4R ag barr: activates human MC4R beta-arrestin recruitment | P32245 | activation, % at 8.9 µM | actives 0.98% (n = 360,000) | U2OS MC4R beta-arrestin complementation, luminescence; percent of melanotan II response, DMSO zero;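 active = activation above a per-plate cutoff, the mean activation of sample wells on that plate plus 3 SD, cut at about 8% in these data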
aDG glyco act: increases alpha dystroglycan glycosylation. Pro5-aDG cells, alpha-DG glycosylation AlphaScreen (IIH6); 0% Pro5, 100% B10-LARGE cell signal. activation, % at 10 µM. actives 0.22% (n = 360,000). AID 624168;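 active = activation of at least 8% versus controls, or a plate z-score of at least 8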;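 note: Pro5 are CHO cells carrying HIG-tagged alpha-DG that lacks glycosylation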
NTR1 agonist: agonists of human neurotensin receptor NTR1; NTR1-U2OS beta-arrestin-GFP spot imaging, agonist mode; actives 0.17% (n = 330,000); activation, % at 20 µM;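 active = activation at or above 40% of the spot to cytoplasm intensity ratio, with at least 20 cells analyzed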;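 note: 0% = DMSO without peptide and 100% = 100 nM NTR1 peptide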
Tb MetRS inh: blocks T. brucei methionyl-tRNA synthetase activity. purified T. brucei MetRS, ATP depletion, Kinase-Glo luminescence. inhibition, % at 11.9 µM. actives 0.4% (n = 360,000);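 active = inhibition above a per-plate cutoff of the control wells' mean inhibition plus 3 SD, cut at about 5.5% in these data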;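 note: 0% = DMSO wells median and 100% = median of wells with control inhibitor compound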
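assay system = parasite MetRS enzyme | timing = 15 min preincubation, 2 h reaction, all 25 °C | evaluation = percent inhibition relative to median high and low control wells | medium = HEPES buffer containing pyrophosphatase, BSA, spermine, DTT | compound = single dose, 11.9 µM final nominal, 0.9% final DMSO | detection = Kinase-Glo luminescence, ATP depletion format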
H9c2 TAG inh: reduces triacylglycerol accumulation in H9c2 cells; AID 651582; Nile Red lipid (TAG) fluorescence; cells loaded with 200 µM oleic acid; actives 0.66% (n = 230,000); inhibition, % at 12.5 µM;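 active = pattern-corrected inhibition of lipid staining of at least 50% with the nuclear-stain viability signal not falling by more than 50%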;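 note: 0% = DMSO wells and 100% = triacsin C control wells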
MC4R barr ag: human MC4R beta-arrestin agonism confirmation | shares compounds with MC4R ag barr | U2OS MC4R beta-arrestin recruitment, luminescence; scaled DMSO 0%, Melanotan II 100% | activation, % at 8.9 µM | actives 31% (n = 2,400);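 active = mean activation across replicates above the hit cutoff set in the earlier primary screen, cut at about 8% in these data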
MOR-DOR barr ag: counter-screen for MC4R agonists: agonists of mu-delta opioid heterodimer | shares compounds with MC4R ag barr | U2OS PathHunter beta-arrestin, beta-gal luminescence; percent of deltorphin B response, DMSO zero | activation, % at 9.2 µM | actives 5.8% (n = 2,400);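 active = mean activation across replicates exceeds the hit threshold derived in the earlier primary screen, cut at about 18% in these data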;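 note: 100% = deltorphin B at 0.9 µM final and 0% = DMSO alone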
Target sequence (P35372 whole entry, looked up): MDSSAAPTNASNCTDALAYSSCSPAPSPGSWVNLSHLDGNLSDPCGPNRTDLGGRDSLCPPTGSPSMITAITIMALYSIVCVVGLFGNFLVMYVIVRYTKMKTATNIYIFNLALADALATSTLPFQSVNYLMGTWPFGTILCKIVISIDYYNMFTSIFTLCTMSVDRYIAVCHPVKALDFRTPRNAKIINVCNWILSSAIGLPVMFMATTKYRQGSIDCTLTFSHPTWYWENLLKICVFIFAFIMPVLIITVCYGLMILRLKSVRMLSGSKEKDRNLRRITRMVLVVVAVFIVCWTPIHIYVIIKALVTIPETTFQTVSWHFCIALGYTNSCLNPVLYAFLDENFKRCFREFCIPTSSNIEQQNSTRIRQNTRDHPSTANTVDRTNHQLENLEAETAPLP
Target sequence (P41143 whole entry, looked up): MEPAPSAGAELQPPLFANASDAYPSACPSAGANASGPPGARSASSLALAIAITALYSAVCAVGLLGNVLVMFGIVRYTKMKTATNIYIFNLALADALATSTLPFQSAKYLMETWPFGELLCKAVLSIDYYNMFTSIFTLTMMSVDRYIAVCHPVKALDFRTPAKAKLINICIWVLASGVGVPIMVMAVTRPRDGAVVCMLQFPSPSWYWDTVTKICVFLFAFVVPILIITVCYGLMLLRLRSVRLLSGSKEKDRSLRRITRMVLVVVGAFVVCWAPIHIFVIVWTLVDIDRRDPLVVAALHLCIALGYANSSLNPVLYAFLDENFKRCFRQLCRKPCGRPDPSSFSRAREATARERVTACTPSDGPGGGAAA
Numbers without * were called inactive.

Results for CC(=O)c1nn(-c2cccc(Br)c2)cc1C(=O)c1ccc(Cl)cc1 ?
MC4R antag cAMP: -5.4; MC4R ag barr: 32.2*; aDG glyco act: 0.0; NTR1 agonist: 3.3; Tb MetRS inh: -0.3; MC4R barr ag: 12.5*; MOR-DOR barr ag: 5.7

How did N#Cc1cccc(C(=O)C(=O)N2CCN(C(=O)OCc3ccccc3)CC2)c1 do in these assays?
aDG glyco act: 0.0; Tb MetRS inh: 0.0

How did CN(C)c1ccc(-c2csc(C(C)(O)c3cccc(F)c3)n2)cc1 (configuration not stated) do in these assays?
MC4R antag cAMP: 9.9; MC4R ag barr: -0.6; aDG glyco act: 0.5; Tb MetRS inh: 0.5; H9c2 TAG inh: -57.9

What do the screens show for `CC(=O)Nc1cc(-c2ccc(N(C)C)cc2)cn2c(-c3ccc(F)c(Cl)c3)cnc12`?
MC4R antag cAMP: 2.2; MC4R ag barr: 70.7*; aDG glyco act: 0.8; Tb MetRS inh: -0.3; H9c2 TAG inh: 10.9; MC4R barr ag: 200.3*; MOR-DOR barr ag: 10.2

What do the screens show for `CN1C(=O)/C(=C/c2ccc(OCc3ccc(F)cc3)cc2)NC1=S`?
MC4R antag cAMP: -3.7; MC4R ag barr: 20.3*; aDG glyco act: 0.1; NTR1 agonist: 7.7; Tb MetRS inh: -0.6; MC4R barr ag: 7.0; MOR-DOR barr ag: 12.7

How did NC(c1csc(Nc2ccccn2)n1)C1CCCCC1 (configuration not stated) do in these assays?
MC4R antag cAMP: -2.2; MC4R ag barr: 5.0; aDG glyco act: 1.7; Tb MetRS inh: -0.2; H9c2 TAG inh: 25.5

How did Cc1cccc(OCC(=O)Nc2ccc3c4c(cccc24)CC3)c1C do in these assays?
MC4R antag cAMP: -0.7; MC4R ag barr: 30.7*; aDG glyco act: -0.1; NTR1 agonist: -1.4; Tb MetRS inh: -0.5; H9c2 TAG inh: -17.0; MC4R barr ag: 2.5; MOR-DOR barr ag: 4.0

How did COC(=O)C1(C(=O)OC)c2cc3c(cc2CN(S(=O)(=O)c2ccc(C)cc2)C1CC(C)=O)OCO3 (configuration not stated) do in these assays?
aDG glyco act: 0.7; Tb MetRS inh: -0.9

Results for CC1Cc2ccccc2N1C(=O)CO/N=C/c1ccccc1OC(F)F (configuration not stated) ?
MC4R antag cAMP: 19.1; MC4R ag barr: 0.4; aDG glyco act: 0.9; NTR1 agonist: 1.8; Tb MetRS inh: 0.3; H9c2 TAG inh: -2.2

What do the screens show for `O=C(CCN1C(=O)/C(=C/c2ccccc2)SC1=S)N[C@@H](CO)Cc1ccccc1`?
MC4R antag cAMP: 6.2; MC4R ag barr: 18.6*; aDG glyco act: 1.6; NTR1 agonist: 12.4; Tb MetRS inh: 0.1; MC4R barr ag: -1.6; MOR-DOR barr ag: 3.6

How did Cc1ccc(Cl)cc1-c1cc(C(=O)NCc2ccc(C(F)(F)F)cc2)[nH]n1 do in these assays?
MC4R antag cAMP: -8.8; MC4R ag barr: 0.6; aDG glyco act: 0.3; Tb MetRS inh: -0.1; H9c2 TAG inh: -80.7

How did Cc1ccc(Cl)cc1-c1cc(C(=O)Nc2ccc(F)cc2)[nH]n1 do in these assays?
MC4R antag cAMP: 0.8; MC4R ag barr: 0.5; aDG glyco act: 0.9; Tb MetRS inh: 0.2; H9c2 TAG inh: 1.9

What do the screens show for `Cc1[nH]c2ccc(-c3nnc(SCC(=O)c4ccccc4F)o3)cc2c1C`?
MC4R antag cAMP: 15.8; MC4R ag barr: 10.4*; aDG glyco act: -0.2; NTR1 agonist: 7.2; Tb MetRS inh: 0.5; MC4R barr ag: 0.7; MOR-DOR barr ag: 4.4

What do the screens show for `CC(=O)c1nn(-c2ccccc2)cc1C(=O)c1cccc(Br)c1`?
MC4R antag cAMP: -0.1; MC4R ag barr: 9.8*; aDG glyco act: -0.1; NTR1 agonist: -1.5; Tb MetRS inh: -0.3; MC4R barr ag: 11.8*; MOR-DOR barr ag: 5.0

How did Cc1ccccc1NC(=O)Cc1nc(COC(=O)c2cc(Br)ccc2O)cs1 do in these assays?
MC4R antag cAMP: 0.4; MC4R ag barr: 16.5*; aDG glyco act: 0.0; NTR1 agonist: 1.8; Tb MetRS inh: -0.2; H9c2 TAG inh: -8.2; MC4R barr ag: 2.3; MOR-DOR barr ag: 6.4

Results for CC(C)C(=O)N1CCC1(C)C(=O)NCc1ccc(F)cc1Cl (configuration not stated) ?
MC4R antag cAMP: -6.0; MC4R ag barr: -0.1; aDG glyco act: -0.3; Tb MetRS inh: -0.6; H9c2 TAG inh: -7.3

Results for N#Cc1ccc(C(C(=O)NC2CCCCC2)n2c(=O)c(-c3ccccc3)nc3ccccc32)cc1 (configuration not stated) ?
aDG glyco act: -0.2; Tb MetRS inh: 0.2

How did Oc1cccc(C(O)CNCc2ccc(OCc3ccc(Cl)cc3Cl)cc2)c1 (configuration not stated) do in these assays?
MC4R antag cAMP: 0.0; MC4R ag barr: 13.8*; aDG glyco act: 3.8; NTR1 agonist: 5.4; Tb MetRS inh: 2.1; H9c2 TAG inh: -18.3; MC4R barr ag: 27.2*; MOR-DOR barr ag: 15.3

How did CC1=C(C(=O)N(C)C)CC(CC(=O)NCc2cccc3ccccc23)C(=O)N1Cc1ccc(F)cc1 (configuration not stated) do in these assays?
aDG glyco act: 0.0; Tb MetRS inh: -0.4

How did CCOc1ccc(-c2nnc3n2N=C(c2ccc(OC)cc2)CS3)cc1 do in these assays?
MC4R antag cAMP: -6.9; MC4R ag barr: 12.2*; aDG glyco act: 0.0; NTR1 agonist: 1.8; Tb MetRS inh: -0.6; MC4R barr ag: 2.6; MOR-DOR barr ag: 6.7

Results for COc1cc(C(=O)C(=O)N2CCN(c3ccccc3)CC2)cc2ccccc12 ?
aDG glyco act: 0.0; Tb MetRS inh: -0.3

How did O=C(CCc1ccccc1)NC(NC(=S)Nc1ccc(Br)cc1)C(Cl)(Cl)Cl (configuration not stated) do in these assays?
MC4R antag cAMP: 21.4; MC4R ag barr: 13.5*; aDG glyco act: 2.1; NTR1 agonist: 1.7; Tb MetRS inh: 0.0; MC4R barr ag: 4.8; MOR-DOR barr ag: 6.0

Results for Nc1c(C(=O)Nc2ccccc2Cl)nnn1-c1ccc2c(c1)OCCO2 ?
MC4R antag cAMP: 9.5; MC4R ag barr: 15.7*; aDG glyco act: -0.1; NTR1 agonist: 6.4; Tb MetRS inh: 0.0; MC4R barr ag: 2.0; MOR-DOR barr ag: 3.6
